Bioassay records as filed in PubChem.
In the library only some 3% were active in any assay of this set; here they are far more common.
Myeloid diff MLP: myeloid differentiation induction; ER-HoxA9 myeloid progenitors, lysozyme-GFP differentiation, flow cytometry; calls only at 10 µM; 360,000 tested, 1% active; AID 624256;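 active means normalized GFP-positive differentiation at or above the plate's own cutoff, the solvent-only control mean plus 3 SD; inconclusive means no clear call, values can overlap the other calls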;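 further: cells exposed to compound for four days before flow analysis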
Cardio protect: myocardial damage modulation in H9c2 cells; H9c2 cardiomyocytes, H2O2 injury protection, ATPLite, 2 h; protection from H2O2 cell death, % at 20 µM; AID 588492; 360,000 tested, 0.63% active;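 active means compounds giving at least 50% protection of heart cells from peroxide-induced death in the single-dose screen, raw or plate-pattern-corrected value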
Exocytosis inh: lytic granule exocytosis inhibition | TALL-104 LAMP-1 surface exposure, flow cytometry; cells stimulated with thapsigargin and PMA | inhibition, % at 10 µM | 360,000 tested, 0.66% active;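 active means inhibition above about 55%, limit read from the data; inconclusive means no clear call, values can overlap the other calls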
SENP1 FRET inh: inhibitors of human SENP1 SUMO protease catalytic domain; Q9P0U3; recombinant SENP1 catalytic domain, CyPet-SUMO1-YPet FRET cleavage; inhibition, % at 10 µM; 360,000 tested, 0.21% active; AID 624204;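 active means inhibition at least 30% at 10 µM, raw YFP signal under a set limit, fluorescence ratio 0.5 to 1.5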
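Material: hSENP1 catalytic domain, recombinant; medium: Tris pH 8 with BME, BSA, NP40 and catalase; compound: single concentration of 10 µM compound, 0.5% DMSO final; technique: FRET read of cyan and yellow fluorescence; timing: 50 min enzyme reaction, room temperature, light-protected; reagent: SFCypet-SUMO1-SFYpet substrate at 25 nM; control set: no-enzyme low, enzyme-DMSO high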
HNF4A DNA FP: change in binding of human HNF4 alpha to DNA. activity change, % at 10 µM. HNF4a-FITC DNA binding, fluorescence polarization, 1 h. P41235. 360,000 tested, 0.3% active; in the data active means activity change above about 30%, passing the limit was not always enough
Pemphigus Ab inh: inhibitors of pemphigus antibody binding to human desmoglein-3. P32926. binding (percent of control), % at 10 µM. DSG3-coupled beads, scFv-anti-DSG3-GFP binding, flow cytometry; hits give low values. 310,000 tested, 0.48% active;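 active means binding more than 3 SD below its plate's average and above zero; inconclusive means below that plate limit but binding exactly zero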;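 further: hits lower antibody fragment binding to DSG3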
Target sequence (P32926 whole entry, looked up, the tested form may be a part): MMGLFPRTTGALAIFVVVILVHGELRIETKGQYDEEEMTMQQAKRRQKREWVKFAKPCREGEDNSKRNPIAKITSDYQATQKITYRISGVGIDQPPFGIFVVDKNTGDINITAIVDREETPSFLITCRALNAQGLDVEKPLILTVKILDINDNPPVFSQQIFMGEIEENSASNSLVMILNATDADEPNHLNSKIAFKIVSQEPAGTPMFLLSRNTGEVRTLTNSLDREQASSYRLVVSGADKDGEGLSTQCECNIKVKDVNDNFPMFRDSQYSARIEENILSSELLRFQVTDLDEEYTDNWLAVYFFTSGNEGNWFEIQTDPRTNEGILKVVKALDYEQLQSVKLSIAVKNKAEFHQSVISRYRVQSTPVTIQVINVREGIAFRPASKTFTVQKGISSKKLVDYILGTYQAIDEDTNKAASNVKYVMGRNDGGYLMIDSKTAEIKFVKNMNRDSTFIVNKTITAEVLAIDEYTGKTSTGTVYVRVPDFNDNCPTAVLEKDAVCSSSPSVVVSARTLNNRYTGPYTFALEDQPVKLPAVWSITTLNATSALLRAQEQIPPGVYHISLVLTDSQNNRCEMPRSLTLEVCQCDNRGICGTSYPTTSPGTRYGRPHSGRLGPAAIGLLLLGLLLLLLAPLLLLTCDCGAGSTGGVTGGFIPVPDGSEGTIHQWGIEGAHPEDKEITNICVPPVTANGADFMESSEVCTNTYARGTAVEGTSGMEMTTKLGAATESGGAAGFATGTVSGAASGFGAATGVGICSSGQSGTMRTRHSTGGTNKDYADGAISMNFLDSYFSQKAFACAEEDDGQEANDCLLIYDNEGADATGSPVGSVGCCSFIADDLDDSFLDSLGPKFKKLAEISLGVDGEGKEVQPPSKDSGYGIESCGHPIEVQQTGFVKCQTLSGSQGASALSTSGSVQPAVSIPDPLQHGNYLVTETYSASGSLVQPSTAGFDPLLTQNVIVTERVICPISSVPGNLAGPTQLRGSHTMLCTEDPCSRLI
Each line names hits and unclear results; the compound was inactive in the other large screens.

O=C(CCS(=O)(=O)c1ccccc1)N1CCN(c2ccccc2)CC1	none
COc1cc(C(=O)NCc2ccc(S(N)(=O)=O)cc2)ccc1OCC(=O)N1CCOCC1	none
C=C1C(=O)[C@]23C[C@H]1CCC2[C@]1(C)C(=O)CC[C@@](C)(C(=O)O)C1C[C@@H]3O (some centres undefined)	Myeloid diff MLP active (no result: Pemphigus Ab inh)
O=C(O)c1ccc(Sc2ccccn2)c([N+](=O)[O-])c1	none
Cc1ccc(S(=O)(=O)N2CCOCC2)cc1C(=O)N1CCN(S(=O)(=O)c2ccccc2F)CC1	none
O=C(Nc1ccc(Cl)cc1Cl)c1cc2ccccc2o1	Pemphigus Ab inh 96.3
CCCN1CCN(c2ncnc3c2nnn3Cc2ccccc2)CC1	Myeloid diff MLP active
C=CCNC(=O)CSCc1ccc(Br)cc1	Myeloid diff MLP active
COc1ccc(NC(=O)c2c(N)cnn2C)cc1	none
O=C(Nc1ccccc1O)C(c1ccccc1)c1ccccc1	none
O=C(NC1CC1)C1CCN(C2CCN(C(=O)/C=C/c3cccc(F)c3F)CC2)CC1	none
O=C(Nc1nc(-c2ccccn2)cs1)c1cccc(-n2cnnn2)c1	Cardio protect 68 (no result: Myeloid diff MLP)
COC(C[C@H](O)[C@@H](C)[C@@H](O)COCc1ccccc1)OC	none
CCOc1ccc(CN(C)C(=O)NNC(=O)c2ccc(C)cc2)cc1OC	Myeloid diff MLP inconclusive
N#Cc1cc(Sc2ccccn2)c([N+](=O)[O-])cc1C#N	Myeloid diff MLP active
C=CCN1CCc2c(cc(O)c(O)c2Br)[C@@H](c2ccccc2)C1	Cardio protect 60
O=C(NCc1ccc(Cl)cc1)C(=O)Nc1nccs1	Pemphigus Ab inh 75.8
CC(C)C[C@@]12C(=O)N(c3cccc(F)c3)C(=O)N1[C@H](c1ccc(Br)cc1)[C@@H]1C(=O)N(C(C)(C)C)C(=O)[C@@H]12	Exocytosis inh 77
CC(=O)c1cccc(NC(=S)N2c3ccccc3CC2C)c1 (centres undefined)	none
Cc1ccc(S(=O)(=O)/N=C2/C=C(Sc3ncn[nH]3)C(=O)c3ccccc32)cc1	Myeloid diff MLP inconclusive, Exocytosis inh 108.2, Pemphigus Ab inh 94.0
CC(=O)N1N=C(c2ccc(C)cc2)OC1c1ccc(Br)cc1 (centres undefined)	none
CCC(=O)Nc1nnc(S(=O)(=O)N2c3ccccc3CC2C)s1 (centres undefined)	none
CSc1ccc(CCNC(=O)CCc2nnc3ccc(N4CCC5(CC4)OCCO5)nn23)cc1	Myeloid diff MLP inconclusive (no result: Pemphigus Ab inh)
COc1ccccc1/C=C/C(=O)NCC(=O)N/N=C/c1cc(Br)ccc1OC	Cardio protect 98
O=C(Nc1ccc(Br)cc1)c1cccc(-n2cnnn2)c1	none
CC(C)(C)C(O)C(Cc1ccccc1Cl)n1cncn1 (centres undefined)	none
COc1ccc(O)c(/C=N/NC(=O)c2ccc(CSc3nc(C)cc(C)n3)cc2)c1	Myeloid diff MLP inconclusive, Cardio protect 57
Cc1ccc(-c2nnc(NCc3nc4ccccc4[nH]3)c3ccccc23)cc1S(=O)(=O)N1CCOCC1	Cardio protect 86
CCCCCCCCN1C(=O)[C@H](CC(=O)NCc2cccc3ccccc23)C[C@@]2(C(=O)OC)CC(C)(C)CC=C12	none (no result: Cardio protect, Pemphigus Ab inh)
O=C(N/N=C/c1c(O)ccc2ccccc12)C(=O)N1CCCC1	Myeloid diff MLP inconclusive, Cardio protect 52
c1cnc2c(c1)ccc1cccnc12	Myeloid diff MLP inconclusive, Cardio protect 60
Cc1ccc(/C=C2/SC(=S)N(C3CCCCC3)C2=O)o1	HNF4A DNA FP 34
COC(=O)[C@]12CCCCC=C1N(CCc1ccc(OC)c(OC)c1)C(=O)[C@H](CC(=O)N1CCCCC1)C2	none (no result: Cardio protect, Pemphigus Ab inh)
COc1cc(-c2nnc(COC(=O)c3cc(C)nc4ccc(C)cc34)o2)cc(OC)c1OC	Cardio protect 71
Cc1c(/C=N/NC(=O)c2ccc(O)cc2)c2ccccn2c1C(=O)c1ccc(F)cc1	Cardio protect 54
O=S(=O)(NCCN1CCOCC1)c1ccc(Oc2ccccc2Cl)cc1	Myeloid diff MLP active
